Arr AP2 block = blocks beta-arrestin peptide binding to AP2 adaptin. FITC-arrestin peptide / GST-AP2 beads, flow cytometry; AP2 beta2 appendage carries R879A mutation. inhibition, % at 10 µM. 340,000 compounds, 0.31% hits. AID 504490;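 active = inhibition above a set limit, near 3 SD of compounds lacking own fluorescence, cut at about 54% in these data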;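 note: plate controls were DMSO wells for no effect and 5 µM unlabelled arrestin peptide for full effect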
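System: GST-AP2 R879A bound to glutathione beads, E. coli-expressed. Also added: 50 nM FITC-arrestin peptide. Schedule: compound with beads 12 min RT, then probe 1 h RT. Signal: bead flow cytometry, FITC channel. Read-out basis: percent response.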
HTR2A ag = mouse HTR2A agonism via beta-arrestin recruitment; AID 624169; 360,000 compounds, 0.66% hits; activation, % at 7.6 µM; CHO-K1 mHTR2A beta-arrestin complementation, luminescence; percent of 30 µM serotonin response;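 active = activation above a run cutoff, the mean activation of all tested compounds plus 3 SD, cut at about 14% in these data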;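 note: 0% = plate median of compound wells and 100% = 30 µM serotonin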
M18AAP inhibitor = blocks P. falciparum M18 aspartyl aminopeptidase | recombinant PfM18AAP, H-Glu-NHMec fluorogenic cleavage | inhibition, % at 7.35 µM | 290,000 compounds, 1.2% hits;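 active = inhibition above the campaign mean inhibition over all tested compounds plus 3 SD, cut at about 28% in these data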;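 note: 0% = plate median of test compound wells and 100% = 2 mM ZnCl2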
HGIII-sPLA2 inh = Inhibits HGIII-sPLA2 liposome hydrolysis, primary screen. Q9NZ20. QFRET BODIPY PC-A2 liposome hydrolysis, fluorescence. inhibition, % at 12.2 µM. 370,000 compounds, 0.56% hits. AID 743126;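 active = inhibition above mean plus 3 SD of compounds lying within the high and low control bounds, cut at about 19% in these data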;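 note: 0% = median of test compound wells and 100% = no enzyme DMSO wells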
Target sequence (Q9NZ20 whole entry, looked up): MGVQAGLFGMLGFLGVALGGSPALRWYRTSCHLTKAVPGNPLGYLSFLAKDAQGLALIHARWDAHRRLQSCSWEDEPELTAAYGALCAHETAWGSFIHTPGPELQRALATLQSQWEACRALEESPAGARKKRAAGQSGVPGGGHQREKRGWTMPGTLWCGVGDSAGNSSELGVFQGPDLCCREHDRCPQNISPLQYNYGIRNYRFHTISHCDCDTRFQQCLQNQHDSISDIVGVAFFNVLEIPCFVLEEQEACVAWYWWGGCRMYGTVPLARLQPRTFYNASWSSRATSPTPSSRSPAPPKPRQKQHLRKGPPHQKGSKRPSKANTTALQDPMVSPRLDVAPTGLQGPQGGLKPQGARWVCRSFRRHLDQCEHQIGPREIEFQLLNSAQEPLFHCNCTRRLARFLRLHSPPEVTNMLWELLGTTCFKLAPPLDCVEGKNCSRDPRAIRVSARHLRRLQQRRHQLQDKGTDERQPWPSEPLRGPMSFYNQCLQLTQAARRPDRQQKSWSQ
NRP1-CendR mod = alters CendR peptide binding to human NRP-1. FAM-RPARPAR peptide binding to NRP-1, fluorescence polarization. inhibition, % at 25 µM. 360,000 compounds, 0.85% hits;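 active = inhibition or corrected inhibition above about 18%, plus a signal ratio from 0.5 to 1.5, limit read from the data, passing the limit was not always enough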
Lipid droplet = modulators of hepatic lipid droplet formation; 240,000 compounds, 0.4% hits; AID 1656; AML12 mouse hepatocytes, oleate lipid droplets, BODIPY imaging; inhibition, % at 6.5 µM;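 active = lipid droplet intensity inhibited by at least 50%, with more than 500 cells counted; inconclusive = wells with under 300 cells, treated as cytotoxic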
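Assay system: AML12 mouse liver cells | Compound dosing: One dose, 6.5 µM compound | Read-out basis: Droplet intensity reduction, % inhibition | Measured by: Fluorescence imaging, 20x objective, two fields per well | Schedule: Overnight treatment with compound plus oleate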
* hit, by the source's call; ? = inconclusive; . = no result shown. Shown are actives, neighbours in structure and some others; about 3.3% of the full set was active somewhere.

SMILES	Arr AP2 block	HTR2A ag	M18AAP inhibitor	HGIII-sPLA2 inh	NRP1-CendR mod	Lipid droplet
C(=C\c1ccccc1)/C=N/Nc1nc2ccccc2s1	0.6	-1.0	5.0	-26.0	14.8	.
CCCC1=Nc2cc(C(=O)N3CCN(c4ccccn4)CC3)ccc2Sc2ccc(C)cc21	22.4	-9.6	-3.5	-3.5	11.6	11.3
COc1ccc(NC(=S)Nc2ccccc2)cc1	-9.6	-1.9	7.7	4.1	13.3	2.3
CN(C)c1ccc(Cl)cc1N	2.6	5.6	3.3	2.6	27.6*	-20.2
CC1(C(=O)NCCN2CCOCC2)C=CC2(CCCCC2)N1C(=O)c1ccccc1 (stereo not drawn)	-9.2	-6.0	5.7	4.3	19.7*	3.2
Nc1ccc(N2CCCC2)c(S(=O)(=O)Nc2cccc(C(F)(F)F)c2)c1	32.1	4.3	.	5.0	8.6	.
O=C1NC(Cc2ccccc2)c2nc3ccc(Br)cc3c(=O)n2-c2cc(Cl)ccc21 (stereo not drawn)	.	.	.	5.0	.	.
Cn1c(=O)c2[nH]c(COc3ccccc3)nc2n(C)c1=O	10.3	5.0	.	17.1	31.7*	.
Nc1c(/C=C2/C=CC(=O)C(O)=C2)c(=O)nc2sc(CC(=O)N3CCCCC3)nn12	32.6	4.2	63.7*	-28.5	-99.5	1.5
O=C(NCc1cc(Cl)cc(Cl)c1)c1csc([C@@H]2C[C@H](O)[C@@H](CO)O2)n1	.	-1.3	.	6.2	11.6	.
Cc1ccc(NC(=S)NNc2ncc(C(F)(F)F)cc2Cl)c(C)c1	6.4	-3.7	28.4*	7.3	-3.8	-11.6
O=C(CSc1nc2ccccc2c(=O)n1-c1ccc(Cl)cc1)c1ccco1	-7.5	0.4	3.7	-14.5	-17.7	.
COc1ccc(C(=O)OCC(=O)c2ccc(C3CCCCC3)cc2)cc1	-2.0	2.7	-10.7	-2.5	6.4	-5.6
O=C(C(=O)N1CCC(CNC(=O)c2sc3ccccc3c2Cl)CC1)c1cccs1	.	.	.	-0.2	.	.
O=C1CC(=O)c2c1cccc2[N+](=O)[O-]	.	.	33.9*	.	.	-1.2
Cc1ccccc1N1CCN(C2CCCN(C(=O)CCN3CCCCC3=O)C2)CC1 (stereo not drawn)	-2.8	-6.3	2.7	3.5	-1.6	-15.3
COc1ccccc1C=NNc1ccc([N+](=O)[O-])cn1	4.9	-1.6	.	4.7	24.1*	.
CN(CCO)c1cccc2c1S(=O)(=O)N[C@@H](Cc1ccccc1)CO2	.	0.2	.	11.9	0.7	.
Oc1ccc(Nc2nnc(-c3ccc(O)cc3)c3ccccc23)cc1	-45.6	11.0	11.8	-30.5	-9.8	0.7
CCc1ccc(CNC(=O)CCCn2c(=O)c3cccn3c3cccnc32)cc1	19.1	5.3	-6.3	-1.0	1.1	3.0
Cc1[nH]n(-c2ccccc2)c(=O)c1C(C[N+](=O)[O-])c1ccc(Cl)cc1 (stereo not drawn)	-2.6	-1.8	28.5*	-6.8	5.4	3.2
CCOc1ccc(OCCC(=O)OCC(=O)c2c(N)n(CC(C)C)c(=O)n(C)c2=O)cc1	.	0.2	.	-7.6	-1.5	.
Cc1cc(=S)[nH]c2c(C)cccc12	25.7	2.1	33.1*	2.2	8.2	-3.3
O=C(O)c1ccc(NC2=C(Cl)C(=O)c3ccccc3C2=O)cc1	-2.6	4.9	4.1	0.4	29.0*	30.9
CC(C)(C)c1ccc(/C=C2\SC(=O)N(CCNC(=O)c3cccc(S(=O)(=O)N4CCOCC4)c3)C2=O)cc1	3.8	-2.7	-0.8	.	-1.6	3.4
SMILES	Arr AP2 block	HTR2A ag	M18AAP inhibitor	HGIII-sPLA2 inh	NRP1-CendR mod	Lipid droplet
O=C(Cc1ccccc1F)NNC(=O)c1ccncc1	-3.7	-4.2	2.3	0.2	7.1	9.5
NC(=O)C(=O)N/N=C/c1c2ccccc2cc2ccccc12	11.0	-3.2	3.3	1.4	-97.9	4.7
CCC1=[N+](C)CCn2c(C)ccc21	83.2*	6.8	15.1	5.0	0.4	12.5
Cc1c(Cl)c(C(F)(F)F)nn1CC(=O)NN	-0.3	7.2	2.8	6.1	-3.6	5.9
CCCC(=O)Nc1ccc(NC(=S)NC(=O)c2ccccc2[N+](=O)[O-])cc1	13.0	-2.6	1.2	8.2	-3.9	15.3
O=C1CCC[C@H]2C[C@H](NCc3cccc(F)c3)CC[C@]23CCCN13	.	.	.	11.8	.	.
CSC1=NC=C(C#N)C2=NC(c3ccc(Cl)cc3)NN12 (stereo not drawn)	.	4.5	.	.	-3.2	.
Cc1cccc(C)c1NC(=O)CN(C)C(=O)c1cc(S(=O)(=O)N2CCOCC2)ccc1N1CCCC1	47.0	1.8	.	12.4	12.8	.
Cc1ccc(C(NC(=O)C2CCCCC2)c2c(O)ccc3ccccc23)cc1 (stereo not drawn)	4.9	-0.3	-0.1	-32.7	6.0	57.3*
Cc1cc(SCC(=O)N/N=C/c2ccc(O)cc2O)nc2ccccc12	-16.1	1.6	10.4	-22.4	-6.8	-4.2
O=C(c1ccccn1)N1CCN(S(=O)(=O)c2ccccc2)CC1	-5.0	-2.0	-0.3	2.3	24.0*	8.1
CCn1nc(C)c(CN2CCC(n3nccc3NC(=O)Cc3ccccc3)CC2)c1C	-12.0	3.2	-12.0	4.3	20.7*	0.9
O=C1[C@H]2[C@H](C=CC[C@H]2C(=O)N2CCN(c3ccccc3)CC2)CCN1Cc1ccccc1	6.5	-2.6	.	3.5	27.7*	.
Cc1cccc(C)c1Nc1nnc(SCC(=O)Nc2cc(S(=O)(=O)N3CCCCC3)ccc2Cl)s1	0.4	-0.6	5.2	-18.6	25.5*	-18.2
O=C1CCN(Cc2ccccc2)S(=O)(=O)c2ccccc21	5.3	-4.2	.	2.5	23.5*	-6.0
c1ccc(Nc2ncnc3c2oc2ccccc23)cc1	-6.6	-5.5	2.5	-4.3	24.3*	5.5
COc1cccc(C(=O)O/N=C(\N)c2ccc([N+](=O)[O-])cc2)c1OC	8.3	10.1	-1.6	-3.2	25.1*	.
CCOC(=O)N1CCC(N2C(=O)c3ccc(C(=O)O)cc3C2=O)CC1	17.7	-1.3	2.6	3.3	-1.0	2.1
O=[N+]([O-])c1ccc(NNC(=S)Nc2ccc(F)cc2)cc1	8.2	-1.7	28.7*	0.5	-14.5	-70.8
Cc1ccc(S(=O)(=O)c2nnn3c2nc(NC2CCN(Cc4ccccc4)CC2)c2ccccc23)cc1C	0.4	-12.5	5.9	.	-10.1	-5.9
Oc1c(Br)cc(Br)cc1/C=N/Nc1ccc(Cl)nn1	23.5	5.5	39.6*	4.6	0.9	-0.5
CC(Sc1ccccc1)C(=O)Nc1ccc(N2CCOCC2)cc1 (stereo not drawn)	35.6	2.5	4.8	2.4	-1.4	23.1
CCCNC(=O)C1CCN(S(=O)(=O)c2ccc3[nH]c(=O)ccc3c2)CC1	-5.9	6.0	-1.4	2.1	-7.5	-1.0
Nc1ccn(CC(=O)NCCNc2ccc([N+](=O)[O-])cn2)c(=O)n1	26.1	1.6	.	3.9	27.7*	.

Compound activity from PubChem.
